T cruzi growth-1: T. cruzi proliferation inhibition; 77,000 tested, 5.9% active; T. cruzi beta-gal in NIH3T3, GalScreen luminescence, 90 h; AID 624255; inhibition, % at 8.34 µM;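 active = mean inhibition above about 93%, with at least 55% of replicates each passing it, limit read from the data, passing the limit was not always enough; inconclusive = only one of those two conditions holds; inactive = neither condition holds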
IDH1 mut inh: blocks human IDH1 R132H reductase activity; diaphorase/resazurin fluorescence, 60 min; inhibition, % at 10 µM; 70,000 tested, 0.18% active; in the data active = inhibition above about 34%; inconclusive = no clear call, values can overlap the other calls; inactive = below about 11%
GASC1 inh: blocks human GASC-1 (KDM4C) demethylase activity; Q9H3R0; AID 720574; GST-KDM4C 2-372, H3K9me3 peptide, LANCE TR-FRET; inhibition, % at 12.5 µM; 96,000 tested, 0.15% active;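 active = mean replicate inhibition above about 25%, with at least 55% of replicates also reaching it, limit read from the data, passing the limit was not always enough; inconclusive = only one of those two conditions met; inactive = neither condition met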
Target sequence (Q9H3R0 2-372 limits assumed): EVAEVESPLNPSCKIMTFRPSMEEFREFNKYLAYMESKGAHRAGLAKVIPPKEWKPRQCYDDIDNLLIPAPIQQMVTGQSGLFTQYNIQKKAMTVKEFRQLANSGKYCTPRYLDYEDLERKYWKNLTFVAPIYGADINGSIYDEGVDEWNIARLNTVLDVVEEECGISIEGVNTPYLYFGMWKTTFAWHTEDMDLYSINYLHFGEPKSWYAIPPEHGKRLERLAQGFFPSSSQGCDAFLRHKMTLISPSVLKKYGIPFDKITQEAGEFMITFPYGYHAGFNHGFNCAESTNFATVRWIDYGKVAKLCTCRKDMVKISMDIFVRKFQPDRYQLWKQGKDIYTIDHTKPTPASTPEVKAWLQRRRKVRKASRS
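Assay system: GST-GASC-1 enzyme fragment 2-372 | Amount: 10 nM enzyme | Medium: HEPES buffer, pH 7.5, plus ascorbate | Reagent: H3K9me3 peptide substrate, Fe(II), 2-oxoglutarate | Doses: Single-point compound screen | Incubation: 30 min demethylation and 1 h detection at room temperature | Measured by: LANCE TR-FRET, excitation 340 nm, emissions 618 and 671 nm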
T cruzi growth-2: inhibitors of T. cruzi proliferation. shares compounds with T cruzi growth-1. T. cruzi beta-gal in NIH3T3, GalScreen luminescence, 90 h. inhibition, % at 8.35 µM. 5,600 tested, 72% active. AID 651739;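 active = mean replicate inhibition above about 95% and at least 55% of replicates individually reaching it, limit read from the data; inconclusive = only one of the two criteria is met; inactive = neither criterion is met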
T cruzi growth-3: Trypanosoma cruzi proliferation inhibition. shares compounds with T cruzi growth-1. AID 651740. 5,600 tested, 21% active. inhibition, % at 2.09 µM. T. cruzi beta-gal in NIH3T3, GalScreen luminescence, 90 h;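 active = mean inhibition above about 95%, with at least 55% of replicates also reaching it, limit read from the data; inconclusive = meets just one of the two conditions; inactive = meets neither condition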
3T3 cytotox: cytotoxicity in mouse NIH/3T3 fibroblasts | shares compounds with T cruzi growth-1 | cytotoxicity (signal decrease), % at 8.35 µM | NIH/3T3 viability, CellTiter-Glo ATP luminescence, 90 h | 5,600 tested, 14% active;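 active = mean signal decrease across replicates above about 35% based on untreated-well scatter, with enough replicates individually passing, limit read from the data; inconclusive = no rule stated though some were filed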
NIH3T3 tox 2: kills mouse NIH/3T3 fibroblasts | AID 651744 | inhibition, % at 24.9 µM | 5,600 tested, 56% active | shares compounds with T cruzi growth-1 | NIH/3T3 viability, CellTiter-Glo ATP luminescence, 90 h;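 active = mean loss of cell viability signal at or above a set limit, and enough replicates individually reaching it; inconclusive = meets only the mean limit or only the replicate share; inactive = meets neither condition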
Large screens that a line does not name were inactive (follow-up assays come after a bar, where shown). Many of the other results were omitted from the sample, so hits are more common in it than they were.

C[C@H](CO)N1C[C@H](C)[C@H](CN(C)C(=O)c2ccccc2)Oc2cc(C#CC3CC3)ccc2S1(=O)=O	none
C[C@@H]1CN([C@H](C)CO)C(=O)Cc2cc(N(C)C)ccc2O[C@H]1CN(C)Cc1ccc(C(F)(F)F)cc1	T cruzi growth-1 108 | T cruzi growth-2 inactive | T cruzi growth-3 inactive | 3T3 cytotox inactive | NIH3T3 tox 2 inactive
C[C@H]1CCCCO[C@@H](CN(C)S(=O)(=O)c2ccc(F)cc2)[C@@H](C)CN([C@@H](C)CO)C(=O)c2cc(NS(=O)(=O)c3ccc(F)cc3)ccc2O1	T cruzi growth-1 119 | T cruzi growth-2 105 | T cruzi growth-3 inactive | 3T3 cytotox inactive | NIH3T3 tox 2 inactive
COc1ccc(C(=O)O[C@H]2CC(C)=CCC3(C)CC[C@@](O)(C(C)C)[C@H]23)cc1 (stereo not given in full)	none (no result: T cruzi growth-1, GASC1 inh)
O=C(C[C@@H]1C[C@H]2c3cc(NC(=O)C4CCOCC4)ccc3O[C@H]2[C@@H](CO)O1)NCc1ccc(Oc2ccccc2)cc1	none
COc1ccc(C#Cc2ccc([C@H]3[C@@H](CO)N4CCCCN(Cc5ccccc5F)C[C@H]34)cc2)cc1	none (no result: IDH1 mut inh)
CCC(=O)N(C)C[C@@H]1Oc2cc(C#CCN(C)C)ccc2S(=O)(=O)N([C@@H](C)CO)C[C@H]1C	T cruzi growth-1 102 | T cruzi growth-2 102 | T cruzi growth-3 inactive | 3T3 cytotox inactive | NIH3T3 tox 2 inactive
C[C@@H]1CN([C@H](C)CO)C(=O)c2cc(NS(=O)(=O)c3ccc(Cl)cc3)ccc2O[C@@H](C)CCCCO[C@@H]1CN(C)C(=O)C1CCCCC1	T cruzi growth-1 inconclusive | T cruzi growth-2 100 | T cruzi growth-3 inactive | 3T3 cytotox inactive | NIH3T3 tox 2 80
COc1cc(CNC2CCCC2)cc(I)c1OCC(N)=O	none (no result: T cruzi growth-1, GASC1 inh)
CO[C@H](CN(C)S(=O)(=O)c1ccc(F)cc1)[C@H](C)CN([C@H](C)CO)S(=O)(=O)c1cccc(Cl)c1	T cruzi growth-1 101 | T cruzi growth-2 inactive | 3T3 cytotox inactive | NIH3T3 tox 2 55
C[C@@H]1CCCCO[C@@H](CN(C)S(=O)(=O)c2ccc(F)cc2)[C@@H](C)CN([C@H](C)CO)C(=O)c2cc(NS(=O)(=O)c3ccc(Cl)cc3)ccc2O1	none
C[C@@H]1CN([C@@H](C)CO)C(=O)Cc2cc(NS(=O)(=O)c3ccc(F)cc3)ccc2O[C@@H]1CN(C)Cc1ccc2c(c1)OCO2	none
C[C@H](CO)N1C[C@H](C)[C@H](CN(C)Cc2ccccc2)Oc2c(NC(=O)c3nc4ccccc4s3)cccc2C1=O	T cruzi growth-1 99 | T cruzi growth-2 103 | T cruzi growth-3 inactive | 3T3 cytotox inactive | NIH3T3 tox 2 inconclusive
Cc1ccc(-c2ccc3c(c2)O[C@H](CN(C)Cc2ccc(F)cc2)[C@@H](C)CN([C@H](C)CO)S3(=O)=O)cc1	T cruzi growth-1 98 | T cruzi growth-2 102 | T cruzi growth-3 100 | 3T3 cytotox 46 | NIH3T3 tox 2 104
COc1ccccc1C(CCNCc1ccccc1)c1ccco1 (stereo not given)	none (no result: T cruzi growth-1, GASC1 inh)
COc1ccc(NC(=O)Nc2ccc3c(c2)C(=O)N([C@H](C)CO)C[C@@H](C)[C@H](CN(C)S(=O)(=O)c2ccc(OC)cc2)O3)cc1	none
O=C(C[C@H]1C[C@@H]2c3cc(NC(=O)C4CCOCC4)ccc3O[C@@H]2[C@@H](CO)O1)NCc1ccc(Oc2ccccc2)cc1	T cruzi growth-1 156 | T cruzi growth-2 inactive | T cruzi growth-3 inactive | 3T3 cytotox inactive | NIH3T3 tox 2 inactive
C[C@H](CO)N1C[C@H](C)[C@@H](CN(C)C)OCc2ccccc2-c2c(n(C)c3ccccc23)C1=O	T cruzi growth-1 inconclusive | T cruzi growth-2 inactive | T cruzi growth-3 inactive | 3T3 cytotox inactive | NIH3T3 tox 2 inactive
CC(=O)c1cccc(NC(=O)CNS(=O)(=O)c2ccc(Cl)cc2)c1	none (no result: T cruzi growth-1, GASC1 inh)
Cc1ccc(S(=O)(=O)Nc2ccc3c(c2)C(=O)N([C@@H](C)CO)C[C@@H](C)[C@@H](CN(C)S(=O)(=O)c2ccc(F)cc2)OCCCC[C@H](C)O3)cc1	none (no result: T cruzi growth-1)

Compound activity from PubChem.
